Measurements as given in ChEMBL document CHEMBL1240464, “Synthesis, structure and in vitro antibacterial activities of new hybrid disinfectants quaternary ammonium compounds: pyridinium and quinolinium stilbene benzenesulfonates” (2010).
The source made the active and inactive calls. The rule behind the calls is not given here.

Columns and labels:
Staphylococcus aureus [1] = experiment: Antibacterial activity against Staphylococcus aureus TISTR517 after 8 to 12 hrs by colorimetric microdilution broth technique; type: functional
Procedure, shortened: (§1)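 Broth microdilution in RPMI1640. Bacterial suspension in RPMI1640 is mixed with 1% Alamar Blue. Sample dissolved in DMSO at 25 mg/ml (stock) is added to the first row, then serially diluted two-fold down the plate to 128-fold. Plates are incubated at 37 °C for 8–12 h. MIC is the lowest concentration preventing the Alamar Blue change from blue to red. At least three repeats.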

Enterococcus faecalis [2] = experiment: Antibacterial activity against Enterococcus faecalis TISTR459 after 8 to 12 hrs by colorimetric microdilution broth technique; type: functional
Procedure, shortened: (§2)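 Broth microdilution with a colorimetric read-out. Bacteria were suspended in RPMI1640 with 1% Alamar Blue. Compound was dissolved in DMSO as a 25 mg/ml stock and added to the first row, then serially halved to a 128-fold final dilution. Plates were incubated at 37 °C for 8–12 h. MIC was the lowest concentration preventing the blue-to-red indicator change. Each assay was run at least three times.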

Shigella sonnei [3] = experiment: Antibacterial activity against Shigella sonnei after 8 to 12 hrs by colorimetric microdilution broth technique; type: functional; procedure, shortened: as §1
Enterococcus faecalis [4] = experiment: Antibacterial activity against vancomycin-resistant Enterococcus faecalis ATCC 51299 after 8 to 12 hrs by colorimetric microdilution broth technique; type: functional; procedure, shortened: as §2
Pseudomonas aeruginosa [5] = experiment: Antibacterial activity against Pseudomonas aeruginosa after 8 to 12 hrs by colorimetric microdilution broth technique; type: functional; procedure, shortened: as §1
Staphylococcus aureus [6] = experiment: Antibacterial activity against methicillin-resistant Staphylococcus aureus ATCC 43300 after 8 to 12 hrs by colorimetric microdilution broth technique; type: functional; procedure, shortened: as §2
Bacillus subtilis [7] = experiment: Antibacterial activity against Bacillus subtilis after 8 to 12 hrs by colorimetric microdilution broth technique; type: functional; procedure, shortened: as §1
Salmonella typhi [8] = experiment: Antibacterial activity against Salmonella typhi after 8 to 12 hrs by colorimetric microdilution broth technique; type: functional, Salmonella enterica subsp. enterica serovar Typhi; conditions: Salmonella enterica; procedure, shortened: as §2
Pseudomonas aeruginosa [9] = experiment: Antibacterial activity against Pseudomonas aeruginosa at up to 300 ug/ml after 8 to 12 hrs by colorimetric microdilution broth technique; type: functional, organism-based; procedure, shortened: as §1
Salmonella typhi [10] = experiment: Antibacterial activity against Salmonella typhi at up to 300 ug/ml after 8 to 12 hrs by colorimetric microdilution broth technique; type: functional, organism-based; conditions: Salmonella enterica subsp. enterica serovar Typhi; procedure, shortened: as §2
Staphylococcus aureus [11] = experiment: Antibacterial activity against Staphylococcus aureus TISTR517 at up to 300 ug/ml after 8 to 12 hrs by colorimetric microdilution broth technique; type: functional, organism-based; procedure, shortened: as §1
Enterococcus faecalis [12] = experiment: Antibacterial activity against Enterococcus faecalis TISTR459 at up to 300 ug/ml after 8 to 12 hrs by colorimetric microdilution broth technique; type: functional, organism-based; procedure, shortened: as §1
Bacillus subtilis [13] = experiment: Antibacterial activity against Bacillus subtilis at up to 300 ug/ml after 8 to 12 hrs by colorimetric microdilution broth technique; type: functional, organism-based; procedure, shortened: as §1
Enterococcus faecalis [14] = experiment: Antibacterial activity against vancomycin-resistant Enterococcus faecalis ATCC 51299 at up to 300 ug/ml after 8 to 12 hrs by colorimetric microdilution broth technique; type: functional, organism-based; procedure, shortened: as §2
Shigella sonnei [15] = experiment: Antibacterial activity against Shigella sonnei at up to 300 ug/ml after 8 to 12 hrs by colorimetric microdilution broth technique; type: functional, organism-based; procedure, shortened: as §1

SMILES | MIC (Enterococcus faecalis [2]) [µg/mL] | MIC (Shigella sonnei [3]) [µg/mL] | MIC (Enterococcus faecalis [4]) [µg/mL] | MIC (Staphylococcus aureus [6]) [µg/mL] | MIC (Bacillus subtilis [7]) [µg/mL] | MIC (Pseudomonas aeruginosa [9]) | MIC (Salmonella typhi [10]) | MIC (Staphylococcus aureus [11]) | other results
CN(C)c1ccc(/C=C/c2ccc3ccccc3[n+]2C)cc1.Cc1ccc(S(=O)(=O)[O-])cc1 | 2.34 | 2.34 | 2.34 | 2.34 | 2.34 | – | – | – | MIC (Staphylococcus aureus [1]): 2.34 µg/mL; MIC (Pseudomonas aeruginosa [5]): 300 µg/mL; MIC (Salmonella typhi [8]): 300 µg/mL
CCOc1ccc(/C=C/c2cccc[n+]2C)cc1.[I-] | – | 300 | – | 37.5 | – | – | – | – | –
CCOc1ccc(/C=C/c2ccc3ccccc3[n+]2C)cc1.Cc1ccc(S(=O)(=O)[O-])cc1 | 37.5 | 150 | 37.5 | 2.34 | 9.37 | – | – | – | –
CCOc1ccc(/C=C/c2ccc3ccccc3[n+]2C)cc1 | – | – | – | – | – | inactive | inactive | inactive | –
CCOc1ccc(/C=C/c2ccc3ccccc3[n+]2C)cc1.COc1ccc(S(=O)(=O)[O-])cc1 [listing 1 of 2 here] | – | – | – | – | – | inactive | inactive | inactive | –
CN(C)c1ccc(/C=C/c2cccc[n+]2C)cc1.Nc1ccc(S(=O)(=O)[O-])cc1 [listing 1 of 2 here] | – | – | 300 | 37.5 | – | – | – | – | –
CCOc1ccc(/C=C/c2cccc[n+]2C)cc1.Nc1ccc(S(=O)(=O)[O-])cc1 [listing 1 of 2 here] | – | – | – | – | – | inactive | inactive | inactive | MIC (Enterococcus faecalis [12]): inactive; MIC (Bacillus subtilis [13]): inactive; MIC (Enterococcus faecalis [14]): inactive; MIC (Shigella sonnei [15]): inactive
CN(C)c1ccc(/C=C/c2cccc[n+]2C)cc1.Cc1ccc(S(=O)(=O)[O-])cc1 | 300 | 300 | 300 | 37.5 | 150 | – | – | – | MIC (Staphylococcus aureus [1]): 300 µg/mL; MIC (Pseudomonas aeruginosa [5]): 150 µg/mL; MIC (Salmonella typhi [8]): 300 µg/mL
CN(C)c1ccc(/C=C/c2cccc[n+]2C)cc1.O=S(=O)([O-])c1ccc(Cl)cc1 | – | – | 150 | 37.5 | 300 | – | – | – | MIC (Pseudomonas aeruginosa [5]): 300 µg/mL; MIC (Salmonella typhi [8]): 300 µg/mL
CN(C)c1ccc(/C=C/c2cccc[n+]2C)cc1.O=S(=O)([O-])c1ccc(Br)cc1 [listing 1 of 2 here] | – | – | – | – | – | inactive | inactive | inactive | MIC (Enterococcus faecalis [12]): inactive; MIC (Bacillus subtilis [13]): inactive; MIC (Enterococcus faecalis [14]): inactive; MIC (Shigella sonnei [15]): inactive
CCOc1ccc(/C=C/c2cccc[n+]2C)cc1.Nc1ccc(S(=O)(=O)[O-])cc1 [listing 2 of 2 here] | – | – | – | 75 | – | – | – | – | –
CCOc1ccc(/C=C/c2ccc3ccccc3[n+]2C)cc1.[I-] | 75 | 150 | 37.5 | 2.34 | 37.5 | – | – | – | –
CN(C)c1ccc(/C=C/c2cccc[n+]2C)cc1.O=S(=O)([O-])c1ccc(Br)cc1 [listing 2 of 2 here] | – | – | – | 75 | – | – | – | – | –
CCOc1ccc(/C=C/c2ccc3ccccc3[n+]2C)cc1.COc1ccc(S(=O)(=O)[O-])cc1 [listing 2 of 2 here] | 75 | 150 | 18.8 | 2.34 | 18.8 | – | – | – | –
CN(C)c1ccc(/C=C/c2cccc[n+]2C)cc1 | – | – | – | – | – | – | – | inactive | MIC (Enterococcus faecalis [12]): inactive; MIC (Shigella sonnei [15]): inactive
CCOc1ccc(/C=C/c2ccc3ccccc3[n+]2C)cc1.O=S(=O)([O-])c1ccc(Br)cc1 | – | – | – | – | – | inactive | inactive | – | –
CCOc1ccc(/C=C/c2cccc[n+]2C)cc1.Cc1ccc(S(=O)(=O)[O-])cc1 | 150 | 150 | 300 | 37.5 | 300 | – | – | – | MIC (Staphylococcus aureus [1]): 150 µg/mL; MIC (Pseudomonas aeruginosa [5]): 37.5 µg/mL; MIC (Salmonella typhi [8]): 150 µg/mL
CN(C)c1ccc(/C=C/c2cccc[n+]2C)cc1.COc1ccc(S(=O)(=O)[O-])cc1 | 150 | 150 | 150 | 75 | 150 | – | – | – | MIC (Staphylococcus aureus [1]): 150 µg/mL; MIC (Pseudomonas aeruginosa [5]): 150 µg/mL; MIC (Salmonella typhi [8]): 150 µg/mL
CN(C)c1ccc(/C=C/c2cccc[n+]2C)cc1.Nc1ccc(S(=O)(=O)[O-])cc1 [listing 2 of 2 here] | – | – | – | – | – | inactive | inactive | inactive | MIC (Enterococcus faecalis [12]): inactive; MIC (Bacillus subtilis [13]): inactive; MIC (Shigella sonnei [15]): inactive
